Measured values as given in ChEMBL document CHEMBL3286372, “Design, synthesis and structure-activity relationship of novel semi-synthetic flavonoids as antiproliferative agents” (2014).

How the values were obtained:
[1] = Growth inhibition of human OVCAR4 cells after 48 hrs by coulter counting analysis; assay type: functional; settings: OVCAR-4, 48 h
Summary of the method: (§1)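 Five-dose NCI-60 follow-up, 0.01–100 µM, made from DMSO stock in buffered saline (final DMSO <1%), in duplicate wells. Cells in RPMI 1640 with 10% FBS at 6×10^4 cells/ml, 37 °C, 5% CO2, 48 h. Cells diluted tenfold in saline, Coulter-counted and corrected for dilution. GI50, TGI and LC50 taken from log concentration–percent growth curves.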

[2] = Growth inhibition of human OVCAR8 cells after 48 hrs by coulter counting analysis; assay type: functional; settings: OVCAR-8, 48 h; summary of the method: as §1
[3] = Growth inhibition of human RXF393 cells after 48 hrs by coulter counting analysis; assay type: functional; settings: RXF 393, 48 h; summary of the method: as §1
MDA-MB-231 = assay: Growth inhibition of human MDA-MB-231 cells after 48 hrs by coulter counting analysis; assay type: functional; settings: MDA-MB-231, 48 h
Summary of the method: (§2)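 NCI five-dose screen at 0.01-100 µM, diluted from DMSO stocks in buffered saline (final DMSO <1%). Cells at 6×10^4 cells/ml in RPMI 1640 with 10% FBS, in duplicate wells, at 37 °C under 5% CO2 for 48 h. Cells diluted tenfold in saline and Coulter-counted. GI50, TGI and LC50 taken from log concentration-growth inhibition curves.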

[4] = Growth inhibition of human Hs 578T cells after 48 hrs by coulter counting analysis; assay type: functional; summary of the method: as §2
T47D = assay: Growth inhibition of human T47D cells after 48 hrs by coulter counting analysis; assay type: functional; summary of the method: as §1
MDA-MB-468 = assay: Growth inhibition of human MDA-MB-468 cells after 48 hrs by coulter counting analysis; assay type: functional; settings: MDA-MB-468, 48 h; summary of the method: as §1
[5] = Growth inhibition of human NCI60 cells after 48 hrs by coulter counting analysis; assay type: functional; settings: NCI60, 48 h
Summary of the method: (§3)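 Five-dose screen (0.01-100 µM, DMSO-solubilized, under 1% DMSO final), cells in RPMI 1640 + 10% FBS at 6×10^4 cells/ml, duplicate wells, 37 °C, 5% CO2, 48 h. Cells then diluted tenfold in saline and counted by Coulter counter with dilution correction. Controls held buffer/saline/DMSO at matching dilutions. GI50 derived from log concentration-percent growth inhibition curves.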

[6] = target: Cyclin-dependent kinase 4/cyclin D1 (Homo sapiens) (UniProt P11802+P24385); assay: Inhibition of CDK4/Cyclin D1 (unknown origin) at 20 uM after 30 mins by scintillation counting analysis relative to control; assay type: protein-complex assay
Summary of the method: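 Recombinant kinases, cloned, expressed and purified in-house. Radiometric ³³P-ATP assay with kinase at ~10-50 nM final and 1-5 µg peptide or protein substrate. Compound at 20 µM final, in duplicate. Reaction started by adding ATP, run 30 min at ambient temperature, then spotted on P81 phosphocellulose. Plates washed in 1% phosphoric acid and counted by scintillation. No-substrate blank subtracted. Result is mean % activity change versus DMSO control.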

HL-60(TB) = assay: Growth inhibition of human HL-60(TB) cells after 48 hrs by coulter counting analysis; assay type: functional; settings: HL-60, 48 h; summary of the method: as §3
K562 = assay: Growth inhibition of human K562 cells after 48 hrs by coulter counting analysis; assay type: functional; settings: K562, 48 h; summary of the method: as §2
A549 = assay: Growth inhibition of human A549/ATCC cells after 48 hrs by coulter counting analysis; assay type: functional; settings: A549, 48 h; summary of the method: as §2
HOP-62 = assay: Growth inhibition of human HOP62 cells after 48 hrs by coulter counting analysis; assay type: functional; settings: HOP-62, 48 h; summary of the method: as §2
NCI-H226 = assay: Growth inhibition of human NCI-H226 cells after 48 hrs by coulter counting analysis; assay type: functional; settings: NCI-H226, 48 h; summary of the method: as §1
NCI-H460 = assay: Growth inhibition of human NCI-H460 cells after 48 hrs by coulter counting analysis; assay type: functional; settings: NCI-H460, 48 h; summary of the method: as §1
[7] = Growth inhibition of human HCC2998 cells after 48 hrs by coulter counting analysis; assay type: functional; settings: HCC 2998, 48 h; summary of the method: as §2
SNB-19 = assay: Growth inhibition of human SNB19 cells after 48 hrs by coulter counting analysis; assay type: functional; settings: SNB-19, 48 h; summary of the method: as §1
SNB-75 = assay: Growth inhibition of human SNB75 cells after 48 hrs by coulter counting analysis; assay type: functional; settings: SNB-75, 48 h; summary of the method: as §1
MDA-MB-435 = assay: Growth inhibition of human MDA-MB-435 cells after 48 hrs by coulter counting analysis; assay type: functional; settings: MDA-MB-435, 48 h; summary of the method: as §2
SK-MEL-28 = assay: Growth inhibition of human SK-MEL-28 cells after 48 hrs by coulter counting analysis; assay type: functional; settings: SK-MEL-28, 48 h; summary of the method: as §1
SK-MEL-5 = assay: Growth inhibition of human SK-MEL-5 cells after 48 hrs by coulter counting analysis; assay type: functional; settings: SK-MEL-5, 48 h; summary of the method: as §1
IGROV-1 = assay: Growth inhibition of human IGROV1 cells after 48 hrs by coulter counting analysis; assay type: functional; settings: IGROV-1, 48 h; summary of the method: as §2
TK-10 = assay: Growth inhibition of human TK10 cells after 48 hrs by coulter counting analysis; assay type: functional; settings: TK-10, 48 h
Summary of the method: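 NCI five-dose screen, 0.01-100 µM, from DMSO stocks diluted in buffer saline (final DMSO <1%). Cells grown in RPMI 1640 + 10% FBS, seeded at 6×10^4 cells/ml, in duplicate wells. Exposure 48 h at 37 °C, 5% CO2. Cells diluted 10-fold in saline and counted by Coulter counter. GI50 derived from log concentration–percent growth inhibition curves. Controls carried matching PBS/saline/DMSO.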

CCRF-CEM = assay: Growth inhibition of human CCRF-CEM cells at 10 uM after 48 hrs by sulforhodamine B assay relative to control; assay type: functional; settings: read-out: GI
Summary of the method: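 NCI-60 primary screen at a single dose of 10 µM with 48 h continuous exposure. Growth or viability read by sulforhodamine B protein staining and expressed as percent growth inhibition versus untreated cells.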

[8] = Growth inhibition of human OVCAR8 cells at 10 uM after 48 hrs by sulforhodamine B assay relative to control; assay type: functional; settings: OVCAR-8, 48 h, read-out: GI
Summary of the method: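 NCI-60 primary screen at a single 10 µM dose. Continuous 48 h exposure, with growth or viability estimated by sulforhodamine B protein staining. Reported as percent growth inhibition of treated cells relative to untreated growth.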

[9] = Growth inhibition of human UO31 cells at 10 uM after 48 hrs by sulforhodamine B assay relative to control; assay type: functional; settings: UO-31, 48 h, read-out: GI
Summary of the method: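 NCI-60 primary single-dose screen at 10 µM with continuous 48 h exposure. Cell viability/growth read by sulforhodamine B protein staining. Reported as percent growth inhibition relative to untreated cells.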

## COc1c2ccoc2c(/C=C/C=O)c2oc(-c3ccccc3)cc(=O)c12
[1]
  GI50: 3.2 µM
[2]
  GI50: 2.86 µM
[3]
  GI50: 4.26 µM
MDA-MB-231
  GI50: 4.1 µM
[4]
  GI50: 7.2 µM
T47D
  GI50: 2.14 µM
MDA-MB-468
  GI50: 7.02 µM
[5]
  LC50: 87.1 µM
  TGI: 35.5 µM
[6]
  inhibition: 0%
HL-60(TB)
  GI50: 2.33 µM
K562
  GI50: 3.21 µM
A549
  GI50: 21.5 µM
HOP-62
  GI50: 2.49 µM
NCI-H226
  GI50: 4.14 µM
NCI-H460
  GI50: 11.3 µM
[7]
  GI50: 16.1 µM
SNB-19
  GI50: 12 µM
SNB-75
  GI50: 8.3 µM
MDA-MB-435
  GI50: 4.83 µM
SK-MEL-28
  GI50: 2.73 µM
SK-MEL-5
  GI50: 3.04 µM
IGROV-1
  GI50: 17.5 µM

## COc1c(C(=O)/C=C/c2ccc(Cl)cc2)c(O)c(Br)c2occc12
[1]
  GI50: 3.28 µM
[2]
  GI50: 3.43 µM
[3]
  GI50: 2.37 µM
TK-10
  GI50: 3.48 µM
MDA-MB-231
  GI50: 4.33 µM
T47D
  GI50: 3.38 µM
MDA-MB-468
  GI50: 2.13 µM
[5]
  LC50: 87.1 µM
  TGI: 28.8 µM
[6]
  inhibition: 15%
HL-60(TB)
  GI50: 1.72 µM
K562
  GI50: 2.88 µM
A549
  GI50: 6.72 µM
HOP-62
  GI50: 6.82 µM
NCI-H226
  GI50: 2.84 µM
NCI-H460
  GI50: 2.99 µM
[7]
  GI50: 2.5 µM
SNB-19
  GI50: 8.24 µM
SNB-75
  GI50: 1.8 µM
MDA-MB-435
  GI50: 3.05 µM
SK-MEL-28
  GI50: 9.86 µM
SK-MEL-5
  GI50: 3.33 µM
IGROV-1
  GI50: 3.04 µM

## C=CCc1c(O)c(C(=O)/C=C/c2ccccc2)c(OC)c2ccoc12
[1]
  GI50: 2.89 µM
[2]
  GI50: 3.13 µM
[3]
  GI50: 1.85 µM
TK-10
  GI50: 4.96 µM
MDA-MB-231
  GI50: 3.11 µM
[4]
  GI50: 3.9 µM
T47D
  GI50: 4.11 µM
MDA-MB-468
  GI50: 3.07 µM
[5]
  LC50: 41.7 µM
  TGI: 11.2 µM
[6]
  inhibition: 0%
K562
  GI50: 2.87 µM
A549
  GI50: 4.41 µM
HOP-62
  GI50: 5.32 µM
NCI-H226
  GI50: 1.48 µM
NCI-H460
  GI50: 2.79 µM
[7]
  GI50: 1.73 µM
SNB-19
  GI50: 2.85 µM
SNB-75
  GI50: 1.39 µM
MDA-MB-435
  GI50: 2.78 µM
SK-MEL-28
  GI50: 2.49 µM
SK-MEL-5
  GI50: 2.66 µM
IGROV-1
  GI50: 3.35 µM

## C=CCc1c(O)c(C(=O)/C=C/c2ccc(Cl)cc2)c(OC)c2ccoc12
[1]
  GI50: 2.77 µM
[2]
  GI50: 3.04 µM
[3]
  GI50: 1.72 µM
TK-10
  GI50: 3.62 µM
MDA-MB-231
  GI50: 4.3 µM
[4]
  GI50: 4.02 µM
T47D
  GI50: 3.29 µM
MDA-MB-468
  GI50: 2.27 µM
[5]
  LC50: 37.1 µM
  TGI: 11 µM
[6]
  inhibition: 0%
K562
  GI50: 3.25 µM
A549
  GI50: 4.7 µM
HOP-62
  GI50: 2.31 µM
NCI-H226
  GI50: 1.52 µM
NCI-H460
  GI50: 3.2 µM
[7]
  GI50: 1.79 µM
SNB-19
  GI50: 2.85 µM
SNB-75
  GI50: 2.01 µM
MDA-MB-435
  GI50: 2.06 µM
SK-MEL-28
  GI50: 2.32 µM
SK-MEL-5
  GI50: 2.07 µM
IGROV-1
  GI50: 3.46 µM

## COc1ccc(-c2cc(=O)c3c(OC)c4ccoc4c(/C=C/C=O)c3o2)cc1
[1]
  GI50: 3.8 µM
[2]
  GI50: 2.83 µM
[3]
  GI50: 2.15 µM
MDA-MB-231
  GI50: 4.22 µM
[4]
  GI50: 10.4 µM
T47D
  GI50: 2.03 µM
MDA-MB-468
  GI50: 3.58 µM
[5]
  LC50: 72.4 µM
  TGI: 26.3 µM
[6]
  inhibition: 0%
HL-60(TB)
  GI50: 2.72 µM
K562
  GI50: 2.8 µM
A549
  GI50: 18.5 µM
HOP-62
  GI50: 2.98 µM
NCI-H226
  GI50: 2.93 µM
NCI-H460
  GI50: 4.7 µM
[7]
  GI50: 13.7 µM
SNB-19
  GI50: 3.16 µM
SNB-75
  GI50: 3.13 µM
MDA-MB-435
  GI50: 2.81 µM
SK-MEL-28
  GI50: 2.52 µM
SK-MEL-5
  GI50: 1.69 µM
IGROV-1
  GI50: 13.6 µM

## COc1c2occc2c(OC)c2c(=O)c(CN3CCOCC3)c(/C=C/c3ccc(Cl)cc3)oc12
CCRF-CEM
  inhibition of growth at 10 µM: 81%
[1]
  GI50: 2.75 µM
[2]
  GI50: 2.78 µM
[3]
  GI50: 2.36 µM
TK-10
  GI50: 5.32 µM
MDA-MB-231
  GI50: 2.92 µM
[4]
  GI50: 1.9 µM
T47D
  GI50: 4.31 µM
MDA-MB-468
  GI50: 2.12 µM
[5]
  LC50: 87.1 µM
  TGI: 33.1 µM
[6]
  inhibition: 6%
[8]
  inhibition of growth at 10 µM: 60%
[9]
  inhibition of growth at 10 µM: 61%
K562
  GI50: 3.28 µM
A549
  GI50: 2.85 µM
HOP-62
  GI50: 3.24 µM
NCI-H226
  GI50: 2.79 µM
NCI-H460
  GI50: 2.05 µM
[7]
  GI50: 2.85 µM
SNB-75
  GI50: 2.41 µM
MDA-MB-435
  GI50: 2.05 µM
SK-MEL-28
  GI50: 2.17 µM
SK-MEL-5
  GI50: 1.24 µM
IGROV-1
  GI50: 1.94 µM
